Laboratory results published in ChEMBL document CHEMBL1138085, “Thiazolo[5,4-f]quinazolin-9-ones, inhibitors of glycogen synthase kinase-3” (Bioorg Med Chem Lett, 2006).

How the values were obtained:
[1] = biological target: Cyclin-dependent kinase 1/cyclin B (Homo sapiens, UniProt P06493); experiment: Inhibition of CDK1/cyclinB in presence of 15 uM ATP; assay type: protein-complex assay
[2] = biological target: Cyclin-dependent kinase 5/CDK5 activator 1 (Homo sapiens, UniProt Q00535); experiment: Inhibition of CDK5/p25 in presence of 15 uM ATP; assay type: protein-complex assay
Summary of the method: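 Kinase activity assayed with histone H1 as protein substrate and ATP at 15 μM final; procedure otherwise as previously described.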

[3] = biological target: Glycogen synthase kinase-3 (Homo sapiens, UniProt P49840+P49841); experiment: Inhibition of GSK3alpha/beta in presence of 15 uM ATP; assay type: protein assay
Summary of the method: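 Assayed against GSK-3α/β using GS-1 peptide as substrate, final ATP 15 μM; conditions otherwise follow earlier published method.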

Sequence of Cyclin-dependent kinase 5/CDK5 activator 1 (Q00535 whole entry): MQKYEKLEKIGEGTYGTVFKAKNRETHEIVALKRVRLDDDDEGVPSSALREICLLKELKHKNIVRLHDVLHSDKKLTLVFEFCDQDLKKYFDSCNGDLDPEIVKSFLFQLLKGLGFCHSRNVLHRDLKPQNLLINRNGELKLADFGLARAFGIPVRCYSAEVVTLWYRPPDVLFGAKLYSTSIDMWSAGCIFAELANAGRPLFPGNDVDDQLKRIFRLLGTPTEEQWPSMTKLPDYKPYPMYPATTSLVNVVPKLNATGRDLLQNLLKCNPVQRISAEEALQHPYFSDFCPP
Sequence of Cyclin-dependent kinase 5/CDK5 activator 1 (Q15078 whole entry, further chain): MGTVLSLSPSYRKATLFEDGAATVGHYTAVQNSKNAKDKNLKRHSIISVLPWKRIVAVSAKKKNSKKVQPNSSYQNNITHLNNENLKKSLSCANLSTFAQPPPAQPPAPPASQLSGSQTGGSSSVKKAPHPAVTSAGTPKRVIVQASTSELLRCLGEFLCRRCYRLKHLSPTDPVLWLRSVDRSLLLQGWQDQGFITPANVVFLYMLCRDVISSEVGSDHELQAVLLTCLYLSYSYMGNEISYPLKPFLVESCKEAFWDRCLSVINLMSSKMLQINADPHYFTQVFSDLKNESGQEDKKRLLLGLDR

IC50 [1] [µM] | IC50 [2] [µM] | IC50 [3] [µM] | Compound
> 10 | > 10 | > 10 | CC(C)CCn1cnc2ccc3nc(C4=NCCN4)sc3c2c1=O
> 100 | > 100 | 1.6 | CCCn1cnc2ccc3nc(C4=NCCN4)sc3c2c1=O
– | > 10 | > 10 | O=c1c2c(ccc3nc(C4=NCCN4)sc32)ncn1Cc1ccccc1
– | – | 1.3 | CCn1cnc2ccc3nc(C(=N)NCCN(C)C)sc3c2c1=O
10 | 4 | 0.56 | CC(C)n1cnc2ccc3nc(C(=N)NCCN(C)C)sc3c2c1=O
> 100 | > 100 | 1.6 | CC(C)n1cnc2ccc3nc(C4=NCCN4)sc3c2c1=O
– | – | 7.2 | CCn1cnc2ccc3nc(C(=N)NC(C)C)sc3c2c1=O
– | – | 9.4 | CC(C)NC(=N)c1nc2ccc3ncn(C(C)C)c(=O)c3c2s1
> 100 | > 100 | 4.2 | CCn1cnc2ccc3nc(C4=NCCN4)sc3c2c1=O
85 | > 100 | 4.6 | CC(C)Cn1cnc2ccc3nc(C4=NCCN4)sc3c2c1=O
> 10 | – | > 10 | COc1ccc(Cn2cnc3ccc4nc(C5=NCCN5)sc4c3c2=O)cc1
